Values after ≈ are worked out from the molar mass of the structure shown.

Test [1] relates to Candida albicans. Put plainly: Minimum inhibitory concentration against Candida albicans. It counts as functional. The gist of the method:
(§1)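 Disk diffusion on YPG agar. Yeast suspension from 24 h YPG broth (C. albicans five isolates and Y. lipolytica at 28 °C, B. poitrasii at 37 °C) spread-plated. Filter disks carried a DMSO control or graded compound amounts from 1 mg/mL DMSO stock. Plates incubated 28 °C, 24 h. MIC taken as lowest concentration giving an inhibition zone; triplicate.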

Test [2] has as its system Benjaminiella. Put plainly: Minimum inhibitory concentration against Benjaminiella poitrassi. It counts as functional. The gist of the method: as §1
The subject of test [3] is Yarrowia lipolytica. Put plainly: Minimum inhibitory concentration against Yarrowia lipolytica. It counts as functional. The gist of the method: as §1
The test system of test [4] is HEp-2. As to the kind of experiment: Antiproliferative activity against HEp-2 cells. To be noted: Homo sapiens. It is filed as functional, cell-based. In a few lines:
(§2)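 MEM with 10% heat-inactivated FBS at 37 °C, 5% CO2. Cells seeded at 15 000/well and adhered 24 h. Treated in triplicate for 72 h with 0, 0.1, 1.0 or 10 μM compound from DMSO stock. MTT 1 mg/mL for 4 h at 37 °C, formazan dissolved in 2-propanol, OD 570 nm (630 nm reference). DMSO-only cells set as 100% growth.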

Test [5] concerns MCF7. Put plainly: In vitro antiproliferative activity against MCF-7 cells. It counts as functional, cell-based. To be noted: Homo sapiens. The gist of the method: as §2

On to `C[C@@H]1C[C@@H]([C@H](O)CC2CC(=O)NC(=O)C2)C(=O)[C@@H](C)C1` [CYCLOHEXIMIDE], for which the values for the MIC in test [1], in test [2] and in test [3] were greater than 0.9 µM, 0.071 µM (≈ 0.02 µg/mL) and 0.106 µM (≈ 0.0298 µg/mL), respectively.
For `C[C@H](CCC(=O)NCCNCCNC(=O)CC[C@H](C)[C@H]1CCC2C3C(C[C@@H](O)[C@@]21C)[C@@]1(C)CC[C@@H](O)CC1C[C@H]3O)[C@H]1CCC2C3C(C[C@@H](O)[C@@]21C)[C@@]1(C)CC[C@@H](O)CC1C[C@H]3O` (stereo partly drawn) the same measures were 0.0113 µM (≈ 0.01 µg/mL), 0.0113 µM (≈ 0.01 µg/mL) and 0.0113 µM (≈ 0.01 µg/mL).
Turning to `C[C@H](CCC(=O)NCCNC(=O)CC[C@H](C)[C@H]1CCC2C3CCC4C[C@H](O)CC[C@]4(C)C3C[C@@H](O)[C@@]21C)[C@H]1CCC2C3CCC4C[C@H](O)CC[C@]4(C)C3C[C@@H](O)[C@@]21C` (stereo partly drawn), the IC50 in test [4] and in test [5] was 2200 nM each time.

The values are drawn from ChEMBL document CHEMBL1149324, “New steroidal dimers with antifungal and antiproliferative activity” (J Med Chem, 2004).
